Each block holds one compound with its values, some of them ahead of it.
How the values were obtained:
Homo sapiens [1] = species: Homo sapiens; test: Cmax in HIV-infected human assessed as Lamivudine diphosphate level in PBMC at 300 mg QD for 7 days measured per 10^6 cells in presence of zidovudine; type: ADME, organism-based; design: dose 300 mg; conditions: 168 h
Summary of the method: (§1)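 Adolescents on Combivir QD (two tablets) gave a predose morning sample, then bloods at 2, 4, 6, 12 and 24 h. PBMC were lysed in 70% methanol (15 mM Tris pH 7.0) and anion-exchange cartridges separated MP/DP/TP by KCl step elution. Fractions were dephosphorylated with acid phosphatase, then ZDV or 3TC was measured by RIA (LOQ 0.15 ng/ml). Noncompartmental parameters; AUC by trapezoidal method; undetectables set to half LLOQ.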

Homo sapiens [2] = species: Homo sapiens; test: AUC in HIV-infected human assessed as Lamivudine monophosphate level in PBMC at 300 mg QD for 7 days in presence of zidovudine; type: ADME, organism-based; conditions: in vivo, 168 h; summary of the method: as §1
Homo sapiens [3] = species: Homo sapiens; test: Tmax in HIV-infected human assessed as Lamivudine monophosphate level in PBMC at 300 mg QD for 7 days in presence of zidovudine; type: ADME, organism-based; conditions: in vivo, 168 h; summary of the method: as §1
Homo sapiens [4] = test: Drug metabolism in HIV-infected human PBMC assessed as lamivudine parent-drug level at 300 mg administered in two courses, first QD for 7 days followed by BID for 7 to 14 days and second course the subjects were switched to the other regimen measured per 10^6 cells in presence of zidovudine
Homo sapiens [5] = test: Drug metabolism in HIV-infected human PBMC assessed as lamivudine diphosphate level at 300 mg administered in two courses, first QD for 7 days followed by BID for 7 to 14 days and second course the subjects were switched to the other regimen measured per 10^6 cells in presence of lamivudine
Homo sapiens [6] = test: Drug metabolism in HIV-infected human PBMC assessed as lamivudine monophosphate level at 300 mg administered in two courses, first BID for 7 to 14 days followed by QD for 7 days and second course the subjects were switched to the other regimen measured per 10^6 cells in presence of lamivudine
Homo sapiens [7] = test: Drug metabolism in HIV-infected human PBMC assessed as lamivudine monophosphate level at 300 mg administered in two courses, first QD for 7 days followed by BID for 7 to 14 days and second course the subjects were switched to the other regimen measured per 10^6 cells in presence of lamivudine
Homo sapiens [8] = species: Homo sapiens; test: Tmax in HIV-infected human assessed as Lamivudine triphosphate level in PBMC at 300 mg QD for 7 days in presence of zidovudine; type: ADME, organism-based; conditions: in vivo, 168 h; summary of the method: as §1
Homo sapiens [9] = species: Homo sapiens; test: Tmax in HIV-infected human assessed as Lamivudine diphosphate level in PBMC at 300 mg QD for 7 days in presence of zidovudine; type: ADME, organism-based; conditions: in vivo, 168 h; summary of the method: as §1
Homo sapiens [10] = species: Homo sapiens; test: AUC in HIV-infected human assessed as Lamivudine diphosphate level in PBMC at 300 mg QD for 7 days in presence of zidovudine; type: ADME, organism-based; conditions: in vivo, 168 h; summary of the method: as §1
Homo sapiens [11] = species: Homo sapiens; test: Cmax in HIV-infected human assessed as Lamivudine monophosphate level in PBMC at 300 mg QD for 7 days measured per 10^6 cells in presence of zidovudine; type: ADME, organism-based; design: dose 300 mg; conditions: 168 h; summary of the method: as §1
Homo sapiens [12] = species: Homo sapiens; test: AUC in HIV-infected human assessed as Lamivudine triphosphate level in PBMC at 300 mg QD for 7 days in presence of zidovudine; type: ADME, organism-based; conditions: in vivo, 168 h; summary of the method: as §1
Homo sapiens [13] = test: Drug metabolism in HIV-infected human PBMC assessed as lamivudine parent-drug level at 300 mg administered in two courses, first BID for 7 to 14 days followed by QD for 7 days and second course the subjects were switched to the other regimen measured per 10^6 cells in presence of zidovudine
Homo sapiens [14] = species: Homo sapiens; test: Cmax in HIV-infected human assessed as Lamivudine triphosphate level in PBMC at 300 mg QD for 7 days measured per 10^6 cells in presence of zidovudine; type: ADME, organism-based; design: dose 300 mg; conditions: 168 h; summary of the method: as §1
Homo sapiens [15] = test: Drug metabolism in HIV-infected human PBMC assessed as zidovudine triphosphate level at 600 mg administered in two courses, first QD for 7 days followed by BID for 7 to 14 days and second course the subjects were switched to the other regimen measured per 10^6 cells in presence of Lamivudine; type: ADME, organism-based
Summary of the method: (§2)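 Randomized crossover of Combivir: 600 mg ZDV/300 mg 3TC QD versus 300 mg/150 mg BID, in either order. Predose morning PBMC samples were taken on each regimen. Metabolites were separated on QMA cartridges, acid-phosphatase dephosphorylated, C-18 cleaned and quantified by RIA, reported per 10⁶ cells. Values below LLOQ were imputed as half LLOQ. Regimens were compared by Wilcoxon rank-sum; BID/QD ratios as medians with 95% CI.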

Homo sapiens [16] = test: Drug metabolism in HIV-infected human PBMC assessed as zidovudine monophosphate level at 600 mg administered in two courses, first QD for 7 days followed by BID for 7 to 14 days and second course the subjects were switched to the other regimen measured per 10^6 cells in presence of Lamivudine; type: ADME, organism-based; summary of the method: as §2
Homo sapiens [17] = test: Drug metabolism in HIV-infected human PBMC assessed as zidovudine parent-drug level at 600 mg administered in two courses, first BID for 7 to 14 days followed by QD for 7 days and second course the subjects were switched to the other regimen measured per 10^6 cells in presence of Lamivudine; type: ADME, organism-based; summary of the method: as §2
Homo sapiens [18] = test: Drug metabolism in HIV-infected human PBMC assessed as zidovudine diphosphate level at 600 mg administered in two courses, first QD for 7 days followed by BID for 7 to 14 days and second course the subjects were switched to the other regimen measured per 10^6 cells in presence of Lamivudine; type: ADME, organism-based; summary of the method: as §2
[19] = Half life in HIV-infected human at 600 mg, po qd; conditions: in vivo
[20] = Half life in HIV-infected human plasma at 1500 mg; type: ADME, cell-free
Homo sapiens [21] = species: Homo sapiens; test: Cmax in HIV-infected human assessed as zidovudine monophosphate level in PBMC at 600 mg QD for 7 days measured per 10^6 cells in presence of Lamivudine; type: ADME, organism-based; design: dose 600 mg; conditions: 168 h; summary of the method: as §1
Homo sapiens [22] = species: Homo sapiens; test: Tmax in HIV-infected human assessed as zidovudine diphosphate level in PBMC at 600 mg QD for 7 days in presence of Lamivudine; type: ADME, organism-based; conditions: in vivo, 168 h; summary of the method: as §1
Homo sapiens [23] = species: Homo sapiens; test: Cmax in HIV-infected human assessed as zidovudine triphosphate level in PBMC at 600 mg QD for 7 days measured per 10^6 cells in presence of Lamivudine; type: ADME, organism-based; design: dose 600 mg; conditions: 168 h; summary of the method: as §1
Homo sapiens [24] = species: Homo sapiens; test: Tmax in HIV-infected human assessed as zidovudine monophosphate level in PBMC at 600 mg QD for 7 days in presence of Lamivudine; type: ADME, organism-based; conditions: in vivo, 168 h; summary of the method: as §1
Homo sapiens [25] = species: Homo sapiens; test: AUC in HIV-infected human assessed as zidovudine diphosphate level in PBMC at 600 mg QD for 7 days in presence of Lamivudine; type: ADME, organism-based; conditions: in vivo, 168 h; summary of the method: as §1
Homo sapiens [26] = species: Homo sapiens; test: Tmax in HIV-infected human assessed as zidovudine triphosphate level in PBMC at 600 mg QD for 7 days in presence of Lamivudine; type: ADME, organism-based; conditions: in vivo, 168 h; summary of the method: as §1
Homo sapiens [27] = species: Homo sapiens; test: AUC in HIV-infected human assessed as zidovudine monophosphate level in PBMC at 600 mg QD for 7 days in presence of Lamivudine; type: ADME, organism-based; conditions: in vivo, 168 h; summary of the method: as §1
Homo sapiens [28] = test: Drug metabolism in HIV-infected human PBMC assessed as zidovudine parent-drug level at 600 mg administered in two courses, first QD for 7 days followed by BID for 7 to 14 days and second course the subjects were switched to the other regimen measured per 10^6 cells in presence of Lamivudine; type: ADME, organism-based; summary of the method: as §2
Homo sapiens [29] = test: Drug metabolism in HIV-infected human PBMC assessed as zidovudine monophosphate level at 600 mg administered in two courses, first BID for 7 to 14 days followed by QD for 7 days and second course the subjects were switched to the other regimen measured per 10^6 cells in presence of Lamivudine; type: ADME, organism-based; summary of the method: as §2
Homo sapiens [30] = species: Homo sapiens; test: Cmax in HIV-infected human assessed as zidovudine diphosphate level in PBMC at 600 mg QD for 7 days measured per 10^6 cells in presence of Lamivudine; type: ADME, organism-based; design: dose 600 mg; conditions: 168 h; summary of the method: as §1
Homo sapiens [31] = species: Homo sapiens; test: AUC in HIV-infected human assessed as zidovudine triphosphate level in PBMC at 600 mg QD for 7 days in presence of Lamivudine; type: ADME, organism-based; conditions: in vivo, 168 h; summary of the method: as §1
Homo sapiens [32] = test: Drug metabolism in HIV-infected human PBMC assessed as zidovudine diphosphate level at 600 mg administered in two courses, first BID for 7 to 14 days followed by QD for 7 days and second course the subjects were switched to the other regimen measured per 10^6 cells in presence of Lamivudine; type: ADME, organism-based; summary of the method: as §2
[33] = Half life in HIV-infected human at 300 mg, po bid; conditions: in vivo
Homo sapiens [34] = test: Drug metabolism in HIV-infected human PBMC assessed as zidovudine triphosphate level at 600 mg administered in two courses, first BID for 7 to 14 days followed by QD for 7 days and second course the subjects were switched to the other regimen measured per 10^6 cells in presence of Lamivudine; type: ADME, organism-based; summary of the method: as §2

Cmax (Homo sapiens [1]): 4424 fmol
AUC (Homo sapiens [2]): 10.42 pmol
Tmax (Homo sapiens [3]): 6.3 h
lamivudine parent-drug uptake (Homo sapiens [4]): 302 pmol
lamivudine diphosphate uptake (Homo sapiens [5]): 1934 pmol
lamivudine monophosphate uptake (Homo sapiens [6]): 396 pmol
lamivudine monophosphate uptake (Homo sapiens [7]): 282 pmol
Tmax (Homo sapiens [8]): 6.67 h
Tmax (Homo sapiens [9]): 6.37 h
AUC (Homo sapiens [10]): 70.01 pmol
Cmax (Homo sapiens [11]): 760 fmol
AUC (Homo sapiens [12]): 65.19 pmol
lamivudine parent-drug uptake (Homo sapiens [13]): 437 pmol
Cmax (Homo sapiens [14]): 4840 fmol
SMILES: Nc1ccn([C@@H]2CS[C@H](CO)O2)c(=O)n1 [LAMIVUDINE]

Drug uptake (Homo sapiens [15]): 9.3 fmol
Drug uptake (Homo sapiens [16]): 76.2 fmol
Drug uptake (Homo sapiens [17]): 23.5 fmol
Drug uptake (Homo sapiens [18]): 11.5 fmol
half-life [19]: 6.3 h
half-life [20]: 1 h
Cmax (Homo sapiens [21]): 2997.65 fmol
Tmax (Homo sapiens [22]): 3.48 h
Cmax (Homo sapiens [23]): 43.9 fmol
Tmax (Homo sapiens [24]): 2.44 h
AUC (Homo sapiens [25]): 627 fmol
Tmax (Homo sapiens [26]): 4.74 h
AUC (Homo sapiens [27]): 11883 fmol
Drug uptake (Homo sapiens [28]): 23.5 fmol
Drug uptake (Homo sapiens [29]): 75.3 fmol
Cmax (Homo sapiens [30]): 62.47 fmol
AUC (Homo sapiens [31]): 502 fmol
Drug uptake (Homo sapiens [32]): 12.2 fmol
half-life [33]: 5.48 h
Drug uptake (Homo sapiens [34]): 15.4 fmol
SMILES: Cc1cn([C@H]2C[C@H](N=[N+]=[N-])[C@@H](CO)O2)c(=O)[nH]c1=O [ZIDOVUDINE]

— ChEMBL document CHEMBL1153837, “Intracellular pharmacokinetics of once versus twice daily zidovudine and lamivudine in adolescents” (Antimicrob Agents Chemother, 2007)
